Experimental data from ChEMBL document CHEMBL3352430, “4-Aminopyridyl-based CYP51 inhibitors as anti-Trypanosoma cruzi drug leads with improved pharmacokinetic profile and in vivo potency” (J Med Chem, 2014).

How the values were obtained:
Trypanosoma cruzi [1] = assay: Antitrypanosomal activity against Trypanosoma cruzi Y luc infected in mouse assessed as inhibition of parasitemia at 40 mg/kg, ip bid in 60% DMSO administered for 4 consecutive days starting on day 3 of infection measured on day 7 post infection relative to vehicle-treated control
Lung [2] = assay: Drug uptake in mouse lung at 50 mg/kg, po in 20% Kolliphor measured at 8 hrs post dose; assay type: ADME, organism-based; set-up: dose 50 mg/kg, route oral; settings: in vivo
How it was run: (§1)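 Female Swiss Webster mice, 8 weeks old, given a single 50 mg/kg oral gavage dose in 20% HPβCD or 20% Kolliphor. Tissues taken from three mice at 2 and 8 h post dose. Homogenized by probe sonication in PBS (1:4 w/v), protein precipitated with acetonitrile, and compound measured by LC-MS/MS in μM.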

Cytochrome P450 1A2 = molecular target: T1, Cytochrome P450 1A2 (Homo sapiens, UniProt P05177); assay: Inhibition of CYP1A2 in human liver microsomes at 1 uM; assay type: ADME
T1 sequence (P05177 whole entry): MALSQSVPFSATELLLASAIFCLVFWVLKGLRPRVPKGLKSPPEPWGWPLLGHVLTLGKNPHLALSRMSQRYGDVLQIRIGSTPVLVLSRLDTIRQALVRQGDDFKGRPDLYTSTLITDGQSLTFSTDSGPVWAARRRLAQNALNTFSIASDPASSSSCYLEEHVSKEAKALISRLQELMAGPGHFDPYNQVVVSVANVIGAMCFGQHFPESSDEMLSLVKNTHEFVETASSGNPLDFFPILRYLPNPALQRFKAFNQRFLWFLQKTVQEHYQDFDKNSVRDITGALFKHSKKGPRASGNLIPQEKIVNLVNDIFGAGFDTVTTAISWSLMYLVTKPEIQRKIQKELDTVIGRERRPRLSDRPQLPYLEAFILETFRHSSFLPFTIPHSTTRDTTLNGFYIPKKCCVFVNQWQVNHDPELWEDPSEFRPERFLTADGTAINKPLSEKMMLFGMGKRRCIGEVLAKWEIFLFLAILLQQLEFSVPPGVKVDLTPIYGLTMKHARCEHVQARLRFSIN

[3] = Drug uptake in mouse fat at 50 mg/kg, po in 20% HP-beta-CD measured at 8 hrs post dose; assay type: ADME, organism-based, Adipose tissue; set-up: dose 50 mg/kg, route oral; settings: in vivo
How it was run: as §1

[4] = molecular target: Sterol 14-alpha demethylase (Trypanosoma cruzi (strain CL Brener), UniProt Q7Z1V1); assay: Binding affinity to Trypanosoma cruzi CYP51 by UV-vis titration method; settings: read-out: Kd(app)
Sequence of Sterol 14-alpha demethylase (Q7Z1V1 whole entry): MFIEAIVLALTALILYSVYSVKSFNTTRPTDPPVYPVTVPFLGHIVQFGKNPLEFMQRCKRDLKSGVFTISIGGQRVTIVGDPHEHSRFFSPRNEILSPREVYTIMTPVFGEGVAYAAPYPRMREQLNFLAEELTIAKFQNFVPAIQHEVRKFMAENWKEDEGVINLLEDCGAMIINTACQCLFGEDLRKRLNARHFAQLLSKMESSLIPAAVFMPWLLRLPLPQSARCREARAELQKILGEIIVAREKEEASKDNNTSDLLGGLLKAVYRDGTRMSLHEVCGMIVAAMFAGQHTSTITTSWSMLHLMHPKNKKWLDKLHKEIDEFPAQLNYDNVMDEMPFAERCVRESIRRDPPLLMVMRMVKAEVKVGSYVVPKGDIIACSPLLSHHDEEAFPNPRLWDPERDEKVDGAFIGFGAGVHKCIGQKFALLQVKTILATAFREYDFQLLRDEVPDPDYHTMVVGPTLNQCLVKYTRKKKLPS

Cytochrome P450 2C9 = Cytochrome P450 2C9 (Homo sapiens, UniProt P11712); assay: Inhibition of CYP2C9 in human liver microsomes at 1 uM; assay type: ADME
Sequence of Cytochrome P450 2C9 (P11712 whole entry): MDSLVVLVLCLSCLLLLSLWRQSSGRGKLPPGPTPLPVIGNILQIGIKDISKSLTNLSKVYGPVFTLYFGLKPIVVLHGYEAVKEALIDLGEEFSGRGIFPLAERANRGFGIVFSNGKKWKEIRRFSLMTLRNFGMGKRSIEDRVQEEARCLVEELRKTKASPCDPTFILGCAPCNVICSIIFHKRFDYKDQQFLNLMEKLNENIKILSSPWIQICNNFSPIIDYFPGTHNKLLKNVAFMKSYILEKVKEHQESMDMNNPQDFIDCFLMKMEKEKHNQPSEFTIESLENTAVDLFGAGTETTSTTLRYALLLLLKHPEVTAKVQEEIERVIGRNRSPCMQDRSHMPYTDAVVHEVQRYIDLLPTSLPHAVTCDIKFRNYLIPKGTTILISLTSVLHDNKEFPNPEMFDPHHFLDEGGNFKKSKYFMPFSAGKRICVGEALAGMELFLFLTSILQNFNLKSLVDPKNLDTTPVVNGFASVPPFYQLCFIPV

Liver [5] = assay: Drug uptake in mouse liver at 50 mg/kg, po in 20% Kolliphor measured at 8 hrs post dose; assay type: ADME, organism-based; set-up: dose 50 mg/kg, route oral; settings: in vivo
How it was run: as §1

[6] = Drug uptake in mouse skeletal muscle at 50 mg/kg, po in 20% Kolliphor measured at 8 hrs post dose; assay type: ADME, organism-based, Muscle tissue; set-up: dose 50 mg/kg, route oral; settings: in vivo
How it was run: as §1

[7] = Drug uptake in mouse skeletal muscle at 50 mg/kg, po in 20% HP-beta-CD measured at 8 hrs post dose; assay type: ADME, organism-based, Muscle tissue; set-up: dose 50 mg/kg, route oral; settings: in vivo
How it was run: as §1

[8] = Ratio of Kd(app) for Trypanosoma cruzi CYP51 to EC50 for Trypanosoma cruzi amastigotes infected in mouse C2C12 cells
How it was run: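 Ratio of apparent KD to EC50. Apparent KD was approximated from UV–vis spectrophotometric titration of T. cruzi CYP51 in aqueous solution. […] Compounds were added 24 h postinfection at 10 μM down to 5 pM for 72 h at 37 °C, 5% CO2. Fixed cells were DAPI-stained and imaged, in triplicate.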

Trypanosoma cruzi [9] = assay: Antitrypanosomal activity against Trypanosoma cruzi amastigotes infected in mouse C2C12 cells after 72 hrs by DAPI staining method; assay type: functional, organism-based; settings: C2C12, 72 h
C2C12 = assay: Cytotoxicity against mouse C2C12 cells up to 10 uM; assay type: cell-based
How it was run: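 Mouse C2C12 myoblasts infected with T. cruzi CA-I/72, then exposed at 24 h postinfection to compound at 10 μM down to 5 pM in 5-fold steps for 72 h at 37 °C. Cells fixed in paraformaldehyde, stained with DAPI and scored by automated imaging. Triplicate wells; uninfected and infected untreated wells as controls.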

Lung [10] = assay: Drug uptake in mouse lung at 50 mg/kg, po in 20% HP-beta-CD measured at 8 hrs post dose; assay type: ADME, organism-based; set-up: dose 50 mg/kg, route oral; settings: in vivo
How it was run: as §1

Intestine [11] = assay: Drug uptake in mouse intestine at 50 mg/kg, po in 20% Kolliphor measured at 8 hrs post dose; assay type: ADME, organism-based; set-up: dose 50 mg/kg, route oral; settings: in vivo
How it was run: as §1

Liver microsome [12] = assay: Half life in rat liver microsomes; assay type: ADME
Liver [13] = assay: Half life in mouse liver microsomes; assay type: ADME
Liver microsome [14] = assay: Half life in human liver microsomes; assay type: ADME
Intestine [15] = assay: Drug uptake in mouse intestine at 50 mg/kg, po in 20% HP-beta-CD measured at 8 hrs post dose; assay type: ADME, organism-based; set-up: dose 50 mg/kg, route oral; settings: in vivo
How it was run: as §1

Heart [16] = assay: Drug uptake in mouse heart at 50 mg/kg, po in 20% HP-beta-CD measured at 8 hrs post dose; assay type: ADME, organism-based; set-up: dose 50 mg/kg, route oral; settings: in vivo
How it was run: as §1

Heart [17] = assay: Drug uptake in mouse heart at 50 mg/kg, po in 20% Kolliphor measured at 8 hrs post dose; assay type: ADME, organism-based; set-up: dose 50 mg/kg, route oral; settings: in vivo
How it was run: as §1

Liver [18] = assay: Drug uptake in mouse liver at 50 mg/kg, po in 20% HP-beta-CD measured at 8 hrs post dose; assay type: ADME, organism-based; set-up: dose 50 mg/kg, route oral; settings: in vivo
How it was run: as §1

Trypanosoma cruzi [19] = assay: Antitrypanosomal activity against Trypanosoma cruzi Y luc infected in mouse assessed as inhibition of parasitemia at 25 mg/kg, po bid in 20% Kolliphor administered for 4 consecutive days starting on day 3 of infection measured on day 7 post infection relative to vehicle-treated control; assay type: functional
How it was run: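 Female Swiss Webster mice, 8 weeks old, infected ip with 10^5 T. cruzi Y luc trypomastigotes. Only mice with detectable luminescence on day 3 were treated. Compound given by oral gavage bid for four days, as a suspension in 20% HPβCD or a solution in 20% Kolliphor, five mice per group. Vehicle group and benznidazole 50 mg/kg served as controls. On day 7, mice were injected ip with 150 mg/kg d-luciferin and imaged after 5 min under isoflurane. Percent inhibition calculated against untreated mice; two-tailed paired t test.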

[20] = Drug uptake in mouse fat at 50 mg/kg, po in 20% Kolliphor measured at 8 hrs post dose; assay type: ADME, organism-based, Adipose tissue; set-up: dose 50 mg/kg, route oral; settings: in vivo
How it was run: as §1

Cytochrome P450 2D6 = Cytochrome P450 2D6 (Homo sapiens, UniProt P10635); assay: Inhibition of CYP2D6 in human liver microsomes at 1 uM; assay type: ADME
Sequence of Cytochrome P450 2D6 (P10635 whole entry): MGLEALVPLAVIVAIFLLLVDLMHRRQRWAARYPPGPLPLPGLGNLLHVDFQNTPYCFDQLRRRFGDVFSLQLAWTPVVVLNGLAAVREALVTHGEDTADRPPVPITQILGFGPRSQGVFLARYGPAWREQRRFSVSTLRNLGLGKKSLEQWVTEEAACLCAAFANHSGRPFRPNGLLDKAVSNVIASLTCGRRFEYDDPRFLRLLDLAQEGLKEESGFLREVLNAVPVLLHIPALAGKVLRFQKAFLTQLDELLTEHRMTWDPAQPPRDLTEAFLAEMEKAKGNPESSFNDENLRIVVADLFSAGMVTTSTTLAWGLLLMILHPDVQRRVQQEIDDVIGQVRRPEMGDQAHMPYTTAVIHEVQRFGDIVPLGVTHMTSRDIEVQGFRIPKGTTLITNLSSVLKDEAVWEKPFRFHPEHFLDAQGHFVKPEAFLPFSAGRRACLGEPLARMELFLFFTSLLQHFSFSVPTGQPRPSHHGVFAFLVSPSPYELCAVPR

Cytochrome P450 3A4 = Cytochrome P450 3A4 (Homo sapiens, UniProt P08684); assay: Inhibition of CYP3A4 in human liver microsomes at 1 uM; assay type: ADME
Sequence of Cytochrome P450 3A4 (P08684 whole entry): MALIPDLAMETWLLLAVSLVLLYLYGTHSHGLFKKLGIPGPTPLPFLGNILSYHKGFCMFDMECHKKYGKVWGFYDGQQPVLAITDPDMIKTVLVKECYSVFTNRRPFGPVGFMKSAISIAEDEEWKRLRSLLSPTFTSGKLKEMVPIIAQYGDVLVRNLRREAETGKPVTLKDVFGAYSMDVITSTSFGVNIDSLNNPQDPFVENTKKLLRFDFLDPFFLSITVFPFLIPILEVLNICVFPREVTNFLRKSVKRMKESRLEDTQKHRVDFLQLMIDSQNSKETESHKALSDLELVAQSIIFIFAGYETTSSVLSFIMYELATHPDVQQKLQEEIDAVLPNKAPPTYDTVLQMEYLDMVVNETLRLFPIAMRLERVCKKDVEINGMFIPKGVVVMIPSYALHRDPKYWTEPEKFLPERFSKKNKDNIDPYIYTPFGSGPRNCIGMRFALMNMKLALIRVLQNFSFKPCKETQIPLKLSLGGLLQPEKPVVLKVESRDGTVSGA

O=C(N[C@H](Cc1c[nH]c2ccccc12)C(=O)Nc1ccncc1)c1ccc(N2CCN(c3cccc(F)c3)CC2)cc1F
inhibition in vivo at 40 mg/kg (Trypanosoma cruzi [1]): 97.9%
Drug uptake (Lung [2]): Active
inhibition (INH) (Cytochrome P450 1A2): 5%
Drug uptake [3]: Active
Kd [4]: 290 nM
inhibition (INH) (Cytochrome P450 2C9): 95%
Drug uptake (Liver [5]): Active
Drug uptake [6]: Active
Drug uptake [7]: Active
Ratio [8]: 10
EC50 (Trypanosoma cruzi [9]): 59 nM
Activity (C2C12): Non-toxic
Drug uptake (Lung [10]): Active
Drug uptake (Intestine [11]): Active
t1/2 (Liver microsome [12]): 18 min
t1/2 (Liver [13]): 20 min
t1/2 (Liver microsome [14]): 6 min
Drug uptake (Intestine [15]): Active
Drug uptake (Heart [16]): Active
Drug uptake (Heart [17]): Active
Drug uptake (Liver [18]): Active
inhibition in vivo at 25 mg/kg (Trypanosoma cruzi [19]): 47.7%
Drug uptake [20]: Active
inhibition (INH) (Cytochrome P450 2D6): 52%
inhibition (INH) (Cytochrome P450 3A4): 84%
